For experiment [1], the system named is Plasmodium falciparum. Kind of experiment: Antimalarial activity against Plasmodium falciparum 7G8 after 72 hrs by SYBR Green-based fluorescence assay. As to conditions: 7G8, 72 h. Type of experiment: functional, organism-based. The method in brief: (§1)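 Drug stocks were made at 10 mM in sterile distilled water and serially diluted in culture medium. These were added in quadruplicate to asynchronous P. falciparum cultures at 0.2% parasitemia and 2% hematocrit, then incubated 72 h at 37 °C. Lysis buffer containing SYBR Green I was added, followed by 1 h at room temperature in the dark. Fluorescence was read at ex 497/em 520 nm, and IC50 was obtained by nonlinear regression of logistic dose-response curves.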

Experiment [2] has as its system Plasmodium falciparum. Kind of experiment: Antimalarial activity against Plasmodium falciparum Dd2 after 72 hrs by SYBR Green-based fluorescence assay. Format: functional, organism-based. Conditions: Dd2, 72 h. The method in brief:
as §1

Experiment [3] concerns Plasmodium falciparum. Kind of experiment: Antimalarial activity against Plasmodium falciparum D6 after 72 hrs by SYBR Green-based fluorescence assay. Format: functional, organism-based. Conditions: D6, 72 h. The method in brief: as §1
Experiment [4] can be described thus: Cytotoxicity against human MDA231 cells. Format: functional, cell-based. Conditions: MDA-MB-231.
Experiment [5] relates to WI-38. Kind of experiment: Cytotoxicity against human WI38 cells. Type of experiment: functional, cell-based. As to conditions: for IC50: Homo sapiens, WI-38.
Experiment [6] has as its system HCT-116. Kind of experiment: Cytotoxicity against human HCT116 cells. Format: functional, cell-based.
For experiment [7], the system named is PC-3. Kind of experiment: Cytotoxicity against human PC3 cells. Conditions: for IC50: Homo sapiens, PC-3. Format: functional, cell-based.
Experiment [8] has as its system Enterococcus faecalis. Kind of experiment: Antibacterial activity against Enterococcus faecalis ATCC 29212 after 20 hrs by broth microdilution method. As to conditions: ATCC 29212, 20 h. Format: functional. In a few lines:
(§2)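 MIC determined by standard broth microdilution following CLSI recommendations (document M07-A8).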
(In broth dilution the organism is exposed to a series of concentrations in liquid medium.)

In experiment [9] the test system is Acinetobacter baumannii. Kind of experiment: Antibacterial activity against Acinetobacter baumannii clinical isolate after 20 hrs by broth microdilution method. Type of experiment: functional. The method in brief:
as §2

The subject of experiment [10] is Pseudomonas aeruginosa. Kind of experiment: Antibacterial activity against Pseudomonas aeruginosa ATCC 27853 after 20 hrs by broth microdilution method. Type of experiment: functional. As to conditions: ATCC 27853, 20 h. The method in brief: as §2
The test system of experiment [11] is Klebsiella pneumoniae. Kind of experiment: Antibacterial activity against Klebsiella pneumoniae ATCC 700603 after 20 hrs by broth microdilution method. As to conditions: ATCC 700603, 20 h. Format: functional. The method in brief: as §2
For experiment [12], the system named is Staphylococcus aureus. Kind of experiment: Antibacterial activity against Staphylococcus aureus ATCC 25923 after 20 hrs by broth microdilution method. As to conditions: ATCC 25923, 20 h. Type of experiment: functional. In a few lines: as §2
Experiment [13] relates to Escherichia coli. Kind of experiment: Antibacterial activity against Escherichia coli ATCC 25922 after 20 hrs by broth microdilution method. Type of experiment: functional. As to conditions: ATCC 25922, 20 h. The method in brief:
as §2

≈ marks a conversion by molar mass, not a printed value.

With `CC(=O)c1cccc(N[C@H]2[C@H](N)[C@@](NC(=O)N3CCCCC3)([C@H](C)O)[C@@](C)(O)[C@@]2(O)CO)c1`, the IC50 is 1600 nM in experiment [1]; 2000 nM in [2]; over 2500 nM in [3]; over 1000 nM in experiment [4]; over 1000 nM in experiment [5]; over 1000 nM in [6]. The compound also returned an IC50 in experiment [7] of over 1000 nM. In addition, the MIC in experiment [8], in experiment [9], in experiment [10], in experiment [11], in experiment [12] and in experiment [13] was over 128 µg/mL each time.

Regarding `CC(=O)c1cccc(N[C@H]2[C@H](N)[C@@](NC(=O)N(C)C)([C@H](C)O)[C@@](C)(O)[C@@]2(O)COC(=O)c2c(C)cccc2O)c1` [PACTAMYCIN], the IC50 in [1] is 2.5 nM; in experiment [2], under 2.5 nM; in experiment [3] it was under 2.5 nM; in [4], 500 nM; in experiment [5] it was over 1000 nM; in experiment [6], 70 nM. Besides, in experiment [7], the IC50 was 240 nM. Also, the MIC was determined as 128 µg/mL (≈ 229 µM) in experiment [8]; 16 µg/mL (≈ 28.6 µM) in experiment [9]; 128 µg/mL (≈ 229 µM) in [10]; 32 µg/mL (≈ 57.3 µM) in experiment [11]; 0.12 µg/mL (≈ 0.215 µM) in experiment [12]; 16 µg/mL (≈ 28.6 µM) in experiment [13].

Take `CC(=O)c1cccc(N[C@H]2[C@H](N)[C@@](NC(=O)N(C)C)([C@H](C)O)[C@@](C)(O)[C@@]2(O)CO)c1`: the IC50 was 2.5 nM in [1]; under 2.5 nM in experiment [2]; under 2.5 nM in [3]; 260 nM in [4]; over 1000 nM in experiment [5]; 70 nM in experiment [6]. In experiment [7], this compound gave an IC50 of 310 nM. For the same compound, the MIC was found to be 64 µg/mL (≈ 151 µM) in experiment [8]; 128 µg/mL (≈ 302 µM) in experiment [9]; 128 µg/mL (≈ 302 µM) in experiment [10]; 8 µg/mL (≈ 18.8 µM) in experiment [11]; 2 µg/mL (≈ 4.71 µM) in [12]; 4 µg/mL (≈ 9.42 µM) in [13].

For the compound `COc1cccc(N[C@H]2[C@H](N)[C@@](NC(=O)N(C)C)([C@H](C)O)[C@@](C)(O)[C@@]2(O)CO)c1`, the IC50 was 19.8 nM in experiment [1]; 11.5 nM in [2]; 13.7 nM in [3]; over 1000 nM in experiment [4]; over 1000 nM in experiment [5]; 390 nM in [6]. The compound also came in with an IC50 in experiment [7] of over 1000 nM. Further, the MIC in experiment [8] is over 128 µg/mL; in experiment [9], 128 µg/mL (≈ 310 µM); in [10], over 128 µg/mL; in [11], over 128 µg/mL; in experiment [12], 16 µg/mL (≈ 38.8 µM); in experiment [13] it was 64 µg/mL (≈ 155 µM).

On to `CC(=O)c1cccc(N[C@H]2[C@H](N)[C@]3(NC(=O)O[C@H]3C)[C@@](C)(O)[C@@]2(O)COC(=O)c2c(C)cccc2O)c1` [PACTAMYCATE], for which the IC50 in experiment [1] was over 2500 nM; in experiment [2], over 2500 nM; in experiment [3], over 2500 nM; in experiment [4] it was over 1000 nM; in [5] it was over 1000 nM; in experiment [6], over 1000 nM. Further, the IC50 in experiment [7] is over 1000 nM. Also, the MIC in [8], in experiment [9], in experiment [10], in experiment [11], in experiment [12] and in experiment [13] was over 128 µg/mL in each case.

Turning to `CC(=O)c1cccc(N[C@H]2[C@H](N)[C@]3(NC(=O)O[C@H]3C)[C@@](C)(O)[C@@]2(O)CO)c1`, the IC50 in experiment [1] was over 2500 nM; in experiment [2], over 2500 nM; in experiment [3], over 2500 nM; in experiment [4] it was over 1000 nM; in [5] it was over 1000 nM; in [6] it was over 1000 nM. The IC50 in experiment [7] is over 1000 nM. Also, the MIC in [8], in [9], in experiment [10], in experiment [11], in experiment [12] and in experiment [13] was over 128 µg/mL each time.

Consider `C[C@H](O)[C@]1(NC(=O)N(C)C)[C@@H](N)[C@H](Nc2ccccc2)[C@](O)(CO)[C@]1(C)O`, for which the IC50 in experiment [1] is 18.5 nM; in experiment [2], 13.9 nM; in [3], 14.6 nM; in experiment [4], over 1000 nM; in experiment [5], over 1000 nM; in experiment [6], 810 nM. In experiment [7], this compound displayed an IC50 of over 1000 nM. The MIC in experiment [8] is over 128 µg/mL; in [9], over 128 µg/mL; in experiment [10], over 128 µg/mL; in experiment [11] it was 64 µg/mL (≈ 167 µM); in [12] it was 64 µg/mL (≈ 167 µM); in experiment [13] it was 32 µg/mL (≈ 83.7 µM).

In the case of `CC(=O)c1cccc(N[C@H]2[C@H](N)[C@@](NC(=O)N3CCOCC3)([C@H](C)O)[C@@](C)(O)[C@@]2(O)CO)c1`, the IC50 in [1] was over 2500 nM; in [2], over 2500 nM; in experiment [3], over 2500 nM; in experiment [4], over 1000 nM; in experiment [5], over 1000 nM; in experiment [6] it was over 1000 nM. The same compound gave an IC50 in experiment [7] of over 1000 nM. Further, the MIC in [8], in experiment [9], in experiment [10], in experiment [11], in experiment [12] and in [13] was over 128 µg/mL throughout.

Take `CCN(CC)C(=O)N[C@@]1([C@H](C)O)[C@@H](N)[C@H](Nc2cccc(C(C)=O)c2)[C@](O)(CO)[C@]1(C)O`: the IC50 in [1] was 42 nM; in experiment [2], 40 nM; in experiment [3], 29 nM; in experiment [4] it was 440 nM; in [5] it was over 1000 nM; in experiment [6], 230 nM. In experiment [7], this compound showed an IC50 of 400 nM. The MIC was 128 µg/mL (≈ 283 µM) in experiment [8]; over 128 µg/mL in [9]; over 128 µg/mL in [10]; over 128 µg/mL in experiment [11]; 4 µg/mL (≈ 8.84 µM) in experiment [12]; over 128 µg/mL in experiment [13].

With `C[C@H](O)[C@]1(NC(=O)N(C)C)[C@@H](N)[C@H](Nc2cccc(F)c2)[C@](O)(CO)[C@]1(C)O`, the half-maximal inhibitory concentration (IC50) in experiment [1] was under 2.5 nM; in experiment [2] it was 7.4 nM; in experiment [3] it was 6.5 nM; in experiment [4] it was over 1000 nM; in [5], over 1000 nM; in experiment [6], 190 nM. In experiment [7], this compound yielded an IC50 of over 1000 nM. Further, the entries for the “inhibition (INH)” value in [5] and in experiment [7] were 34% and 35%, respectively. Besides, the MIC in experiment [8] was 128 µg/mL (≈ 320 µM); in [9], 64 µg/mL (≈ 160 µM); in experiment [10], over 128 µg/mL; in experiment [11] it was 32 µg/mL (≈ 79.9 µM); in experiment [12], 4 µg/mL (≈ 9.99 µM); in experiment [13], 8 µg/mL (≈ 20 µM).

`CC(=O)c1cccc(N[C@H]2[C@H](N)[C@@](NC(=O)N3CCCC3)([C@H](C)O)[C@@](C)(O)[C@@]2(O)CO)c1`: the IC50 is 10 nM in [1]; 9 nM in experiment [2]; 9 nM in experiment [3]; 120 nM in experiment [4]; over 1000 nM in [5]; 90 nM in [6]. It took 150 nM to reach half-maximal inhibition in [7] (IC50). The MIC in experiment [8] is 128 µg/mL (≈ 284 µM); in experiment [9] it was over 128 µg/mL; in experiment [10] it was over 128 µg/mL; in experiment [11] it was 128 µg/mL (≈ 284 µM); in [12] it was 8 µg/mL (≈ 17.8 µM); in experiment [13] it was 64 µg/mL (≈ 142 µM).

Turning to `C[C@H](O)[C@]1(NC(=O)N(C)C)[C@@H](N)[C@H](Nc2cccc(C(F)(F)F)c2)[C@](O)(CO)[C@]1(C)O`, the IC50 in [1] is under 2.5 nM; in experiment [2], 3.5 nM; in experiment [3], 6.7 nM; in experiment [4] it was 380 nM; in [5], over 1000 nM; in experiment [6] it was 100 nM. The IC50 in experiment [7] worked out at 750 nM. Also, the “inhibition (INH)” value in [5] is reported as 42%. The MIC in experiment [8] was 64 µg/mL (≈ 142 µM); in experiment [9], 64 µg/mL (≈ 142 µM); in experiment [10] it was over 128 µg/mL; in [11], 128 µg/mL (≈ 284 µM); in experiment [12] it was 2 µg/mL (≈ 4.44 µM); in experiment [13], 16 µg/mL (≈ 35.5 µM).

Usually IC50 stands for the concentration that gives 50% inhibition. High values mean weaker potency in that assay, low ones greater potency in that assay. For orientation: MIC means the smallest concentration in the dilution series that meets the test's criterion for growth inhibition.
